Screens as filed in PubChem BioAssay.
Shown are actives, neighbours in structure and some others; about 9.6% of the full set was active somewhere.
HCT116 PTEN-null: growth suppressors of cells with PTEN tumor suppressor deletion. AID 827. HCT116 PTEN-null viability, CellTiter-Glo, 60 h; active compounds read low. 1.2% of 140,000 active. viability, % at 10 µM;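 active = viability at or below a set limit, 4 SD under the median of all tested compounds, cut at about 3.7% in these data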;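 also: PTEN knockout HCT116 line with beta catenin targeted HCT116 as companion control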
Lmaj promast: Leishmania major promastigote growth inhibition; Leishmania major promastigotes, resazurin fluorescence viability; inhibition, % at 10 µM; 9% of 200,000 active; in the data active = inhibition above about 50%;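 also: promastigotes grown with compound for 44 hours at 28 °C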
PMI act satM6P: PMI (human) activation, high substrate; coupled PMI enzyme assay, resazurin fluorescence, 20 min; active compounds read high; 1 = untreated enzyme, 0 = substrate-free blank; activation factor at 20 µM; P34949; 0.34% of 190,000 active;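 active = activation factor of 2 or more at 20 µM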
Target sequence (P34949 whole entry, looked up): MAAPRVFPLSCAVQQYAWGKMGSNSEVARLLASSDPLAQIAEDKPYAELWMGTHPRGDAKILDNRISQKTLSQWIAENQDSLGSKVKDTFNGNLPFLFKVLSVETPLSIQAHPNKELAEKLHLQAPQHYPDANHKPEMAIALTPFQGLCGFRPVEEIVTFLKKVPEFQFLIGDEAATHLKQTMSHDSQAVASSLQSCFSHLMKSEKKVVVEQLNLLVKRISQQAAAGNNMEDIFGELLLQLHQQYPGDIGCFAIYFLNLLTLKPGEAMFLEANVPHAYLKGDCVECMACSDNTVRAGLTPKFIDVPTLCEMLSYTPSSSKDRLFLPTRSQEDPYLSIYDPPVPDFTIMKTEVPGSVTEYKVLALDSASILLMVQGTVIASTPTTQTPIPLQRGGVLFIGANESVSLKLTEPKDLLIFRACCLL
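Test system: human phosphomannose isomerase with PGI, G6PDH, diaphorase coupling enzymes; amount: 15 ng/mL PMI; incubation: enzyme reaction with compound 20 min at room temperature; technique: resorufin fluorescence (Ex 544/Em 590 nm) from resazurin via diaphorase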
HCT116 bCat-KO: beta-catenin-lacking colon tumor cell growth suppression | HCT116 beta-catenin knockout viability, CellTiter-Glo, 60 h; active compounds read low | viability, % at 10 µM | 1.5% of 140,000 active | AID 818;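 active = viability at or under a set limit, the compound median less 4 SD, cut at about 6% in these data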;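 also: 0% = Hyamine 1622 control at 20 µM and 100% = untreated cell control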
PMI act: activators of human phosphomannose isomerase. purified human PMI, coupled resazurin fluorescence, 20 min; active compounds read high; 1 = vehicle control, 0 substrate-free wells. activation factor at 20 µM. 0.005% of 190,000 active. AID 1214;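 active = activation factor of 2 or more at 20 µM, relative to plate controls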
Numbers without * were called inactive; nt = not tested or not shown.

SMILES	HCT116 PTEN-null	Lmaj promast	PMI act satM6P	HCT116 bCat-KO	PMI act
CCCCn1c(SCC(=O)N2c3ccccc3Sc3ccccc32)nc2c1c(=O)n(C)c(=O)n2C	27.5	77.7*	1	34.5	0.9
O=C(CCC1CCCN(C(=O)c2ccc3c(c2)OCO3)C1)NCc1ccc(F)c(F)c1 (configuration not stated)	nt	-4.7	1.1	nt	1.1
CCC(C)(C)NC(=S)Nc1ccc(-c2nc3ccc(C)cc3s2)cc1	89.1	74.7*	1.2	92.3	1.1
CCOc1ccccc1NC(=S)NCc1cccn1C	nt	-1.0	1.1	nt	1.2
CCc1ccc(C(C)NC(=O)Cn2cnc3c(=O)n(C)c(=O)n(C)c32)cc1 (configuration not stated)	93.8	0.4	1.1	84.8	1.1
COc1cc(OC)cc(-c2cc3nc(C)c(CCC(=O)O)c(C)n3n2)c1	96.5	-7.8	1	96.6	0.9
Cc1ccc(S(=O)(=O)c2ccc(Cl)cc2)cc1S(=O)(=O)NC(C)C(=O)O (configuration not stated)	103.3	52.0*	1	95.8	1.1
Cc1cc(C)c2oc(-c3ccc(C)c(NC(=S)NC(=O)/C=C/c4ccco4)c3)nc2c1	99.6	71.3*	0.9	81.3	0.9
CCCCOc1ccc(C(=O)Nc2ccc(N3CCN(C)CC3)cc2)cc1	1.8*	62.5*	0.8	1.5*	0.9
Cc1ccc(N2C(=O)CC(Sc3ncn[nH]3)C2=O)cc1C (configuration not stated)	105.8	-4.5	0.8	87.0	0.3
OCCN1CCN(CCOc2cccc(Cl)c2)CC1	89.3	90.0*	1	83.0	0.9
CCOc1ccc(-n2c(SCc3ccc([N+](=O)[O-])cc3)nnc2-c2ccccc2)cc1	90.3	92.5*	0.9	84.5	0.8
O=C(CCc1nc2ccccc2c(=O)[nH]1)OCc1cccc(C(F)(F)F)c1	98.0	63.2*	1	94.4	1
Cc1ccc(CN2CCN(CCCc3ccccc3)CC2CCO)cc1 (configuration not stated)	nt	86.7*	0.8	nt	0.9
CCN(CC)c1ccc(NC(=O)c2ccccc2F)cc1S(=O)(=O)Nc1ccccc1OC	79.2	99.9*	1.1	73.1	0.8
Cc1ccn2c(C(=O)N/N=C\c3ccc4c(c3)OCO4)c(C)nc2c1	106.1	84.8*	0.9	95.7	0.8
S=C(NCCc1ccccc1)N1CCN(C2CCCCC2)CC1	nt	-12.8	1	nt	1
O=C(N/N=C1\C/C(=N\NC(=O)c2ccncc2)c2ccccc21)c1ccncc1	nt	72.5*	0.6	nt	1.3
O=C(CCCOc1ccc(Cl)cc1Cl)N1CCCc2ccccc21	83.2	1.4	0.9	89.0	0.9
O=C(CCCn1c(=S)[nH]c2cc3c(cc2c1=O)OCO3)N1CCc2ccccc2C1	84.7	0.0	0.8	86.8	0.8
c1csc(-c2nc3c4ccccc4c4ccccc4c3[nH]2)c1	47.3	34.5	0.6	33.1	0.8
COc1cc2nc(N(C)C)nc(N)c2cc1OC	13.2	99.9*	0.9	16.3	1
COc1ccccc1C/C(N)=N/OC(=O)/C=C/c1ccccc1	nt	22.8	1.1	nt	1.1
O=C(Nc1ccc2ccccc2c1)[C@@H]1C[C@H]1[C@@H](NP(=O)(c1ccccc1)c1ccccc1)c1ccccc1	59.6	33.6	0.8	63.0	0.8
CSc1nc(N(C)C)c2ccccc2n1	nt	3.8	1	nt	1
SMILES	HCT116 PTEN-null	Lmaj promast	PMI act satM6P	HCT116 bCat-KO	PMI act
Cc1cccc(Nc2nc3c(s2)CCCC3)c1	77.7	62.2*	0.9	89.6	0.8
Cc1ccc(N2C(=O)C(NC(=O)c3ccccc3)(C(F)(F)F)C3=C2CC(C)(C)CC3=O)cc1 (configuration not stated)	101.6	89.0*	0.9	92.5	1
Cn1ncc2c(=O)n(CC(=O)NC34CC5CC(CC(C5)C3)C4)cnc21	98.0	9.9	1	90.0	1
Cc1c(CCOC(=O)c2cccc([N+](=O)[O-])c2)sc[n+]1CC(=O)c1ccccc1	nt	-1.2	1	nt	1
CCN1CCN(C(=S)Nc2cccc(Cl)c2)CC1	nt	3.3	1.1	nt	1.1
Cc1ccc(OCCNC(=O)c2cc(C(=O)NCCOc3ccc(C)cc3)cc([N+](=O)[O-])c2)cc1	64.8	99.0*	0.9	73.3	0.9
N#Cc1c(N)nc2c3c(sc(=N)c2c1N)NC(=O)CC3c1c(F)cccc1Cl (configuration not stated)	65.0	99.7*	1	72.0	1
COc1ccccc1NS(=O)(=O)c1cc(NC(=O)c2cccs2)ccc1N1CCCC1	80.2	93.5*	0.7	76.5	0.5
N#C/C(=C\c1cn(Cc2ccc(F)cc2)c2ccccc12)C(=O)NCc1ccco1	95.2	13.3	1.1	93.8	1
O=C(NCC1CC1)[C@@H]1C[C@H]1[C@@H](NP(=O)(c1ccccc1)c1ccccc1)c1ccccc1	0.1*	-5.7	1	0.2*	1
N=C1C(c2ccccc2)=C(O)CN1c1cccc(O)c1	nt	-1.2	1	nt	1.2
O=C(Nc1nnc(-c2ccncc2)o1)c1ccccc1	nt	2.8	1	nt	1
CCOC(=O)CNS(=O)(=O)c1cc(-c2nn(C)c(=O)c3ccccc23)ccc1C	92.0	11.6	1	101.7	1.1
COc1cccc2c1OCC(CN1CCN(CCC(C)C)C(CCO)C1)=C2 (configuration not stated)	nt	69.9*	1	nt	1
COc1ccc(OC)c(CN2CCC(C(=O)N(C)CCc3ccc(OC)c(OC)c3)CC2)c1	nt	-7.0	1	nt	1
CC(=O)Oc1ccc2c(C)cc(=O)[nH]c2c1	86.7	-10.7	0.9	82.2	0.9
O=C(/C=C/c1ccccc1)c1ccccn1	3.9	23.8	0.8	5.7*	0.9
FC(F)(F)c1cccc(N2CCN(CC3CC=CCC3)CC2)c1 (configuration not stated)	72.4	93.1*	1	79.1	1.1
